Test results published in ChEMBL document CHEMBL2169875, “Designing allosteric regulators of thrombin. Monosulfated benzofuran dimers selectively interact with Arg173 of exosite 2 to induce inhibition” (J Med Chem, 2012).
One block for each compound: values may come before it. Calls of active or inactive are those of the source. The calls are words filed in the database; no cut-off is given here.

Tests used:
[1] = Partial competitive inhibition of wild type human plasma alpha-thrombin assessed as spectrozyme TH hydrolysis after 10 mins in presence of 48 uM exosite 2 ligand UFH; type: cell-free
How it was run: (§1)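 Buffer was 20 mM Tris-HCl pH 7.4, 100 mM NaCl, 2.5 mM CaCl2, 0.1% PEG 8000. After 10 min, Spectrozyme TH was added and A405 read. Apparent IC50 and efficacy came from a logistic fit with all parameters floating.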

[2] = biological target: Coagulation factor X (Homo sapiens, UniProt P00742); test: Inhibition of human plasma F10a assessed as spectrozyme TH hydrolysis after 10 mins
How it was run: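 Chromogenic assay of human plasma factor Xa (4 nM final) at 25 °C in 20 mM Tris-HCl pH 7.4, 100 mM NaCl, 2.5 mM CaCl2, 0.1% PEG 8000. Inhibitor dilutions (from 0.25–12.5 mM stocks) incubated with enzyme 10 min, then 1 mM Spectrozyme TH stock added. Initial rate at 405 nm gave fractional residual activity. Fitting the logistic equation yielded apparent IC50, Hill slope and efficacy ΔY.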

[3] = Inhibition of wild type human plasma alpha-thrombin assessed as spectrozyme TH hydrolysis after 10 mins by spectrophotometric analysis in absence of exosite 2 ligand UFH; how it was run: as §1
[4] = Inhibition of wild type human plasma alpha-thrombin assessed as spectrozyme TH hydrolysis after 10 mins in absence of exosite 2 ligand H8; how it was run: as §1
[5] = tested on: BHK; test: Inhibition of recombinant thrombin Arg93,97,101Ala mutant expressed in BHK cells assessed as spectrozyme TH hydrolysis at 0.25 to 12.5 mM after 10 mins; type: cell-based
[6] = Inhibition of wild type human plasma alpha-thrombin assessed as spectrozyme TH hydrolysis after 10 mins in presence of 10 uM exosite 2 ligand H8; type: cell-free; how it was run: as §1
[7] = tested on: A549; test: Cytotoxicity against human A549 cells assessed as cell viability up to 420 uM after 120 hrs by MTT assay; type: cell-based; conditions: a549, 120 h
How it was run: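 A549 cells in DMEM with 10% heat-inactivated FBS were kept at 37 °C, 5% CO2. Cells were seeded at 30,000 per well for 4 h, then exposed to medium or varying compound concentrations (aqueous stock) for 120 h at 37 °C. MTT was added for 10 h, followed by SDS/DMF lysis for 10 h. Three experiments were run, analysed by one-way ANOVA with Dunnett's test.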

[8] = Inhibition of recombinant thrombin Lys235Ala mutant expressed in BHK cells assessed as spectrozyme TH hydrolysis after 10 mins; type: cell-based
How it was run: (§2)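 Recombinant thrombins (wild type or Ala mutants) made as prothrombin-1 in BHK cells, purified by HPC4 immunoaffinity, activated, and active-site titrated. About 5 nM enzyme was incubated 10 min at 25 °C with inhibitor in 20 mM Tris-HCl pH 7.4, 100 mM NaCl, 2.5 mM CaCl2, 0.1% PEG 8000. Spectrozyme TH was then added, and the initial A405 rate was read. The dose-response of fractional residual activity was fitted to a logistic equation for IC50, Hill slope and efficacy.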

[9] = Inhibition of wild type human plasma alpha-thrombin assessed as spectrozyme TH hydrolysis after 10 mins in absence of exosite 1 ligand HirP; how it was run: as §1
[10] = Inhibition of recombinant thrombin Arg175Ala mutant expressed in BHK cells assessed as spectrozyme TH hydrolysis after 10 mins; type: cell-based; how it was run: as §2
[11] = biological target: T1, Prothrombin (Homo sapiens, UniProt P00734); test: Inhibition of recombinant wild type thrombin expressed in BHK cells assessed as spectrozyme TH hydrolysis at 0.25 to 12.5 mM after 10 mins; type: cell-based
[12] = Inhibition of recombinant thrombin Lys169Ala mutant expressed in BHK cells assessed as spectrozyme TH hydrolysis after 10 mins; type: cell-based; how it was run: as §2
[13] = biological target: T1, Prothrombin; test: Inhibition of recombinant wild type thrombin expressed in BHK cells assessed as spectrozyme TH hydrolysis after 10 mins; type: cell-based; how it was run: as §2
[14] = species: Homo sapiens; test: Inhibition of wild type human plasma alpha-thrombin assessed as spectrozyme TH hydrolysis after 10 mins in presence of exosite 1 ligand HirP; type: cell-free; how it was run: as §1
[15] = Inhibition of recombinant thrombin Arg93,97,101Ala mutant expressed in BHK cells assessed as spectrozyme TH hydrolysis after 10 mins; type: cell-based; how it was run: as §2
[16] = Inhibition of wild type human plasma alpha-thrombin assessed as spectrozyme TH hydrolysis after 10 mins in absence of exosite 2 ligand FibP; how it was run: as §1
[17] = Inhibition of wild type human plasma alpha-thrombin assessed as spectrozyme TH hydrolysis after 10 mins in presence of 6.5 uM exosite 2 ligand FibP; type: cell-free; how it was run: as §1
[18] = species: Homo sapiens; test: Binding affinity to human antithrombin by spectrofluorometric analysis

Chain of Coagulation factor X (P00742 41-179 limits assumed): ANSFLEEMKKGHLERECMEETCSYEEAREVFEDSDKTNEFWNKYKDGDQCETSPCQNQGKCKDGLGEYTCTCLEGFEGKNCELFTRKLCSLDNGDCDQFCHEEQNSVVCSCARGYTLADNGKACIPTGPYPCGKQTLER
Chain of Coagulation factor X (P00742 235-488 limits assumed): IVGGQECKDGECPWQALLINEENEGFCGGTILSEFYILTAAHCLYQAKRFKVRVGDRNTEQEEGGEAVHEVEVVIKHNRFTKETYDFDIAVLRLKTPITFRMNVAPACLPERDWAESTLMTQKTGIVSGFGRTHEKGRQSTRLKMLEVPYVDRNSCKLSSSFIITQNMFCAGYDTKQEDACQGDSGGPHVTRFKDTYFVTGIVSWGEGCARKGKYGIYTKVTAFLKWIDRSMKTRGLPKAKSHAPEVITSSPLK

Compound: CCOC(=O)c1c(C)oc2cc(OC)c(OCc3oc4cc(OC)c(OS(=O)(=O)[O-])cc4c3C(=O)OCC)cc12.[Na+]
IC50 [1]: 36.1 µM
IC50 [2]: > 300 µM
IC50 [3]: 8.8 µM
IC50 [4]: 2.7 µM
inhibition [5]: 70%
IC50 [6]: 3.7 µM
Activity [7]: Non-toxic
IC50 [8]: 4.9 µM
IC50 [9]: 6.2 µM
IC50 [10]: 4.9 µM
inhibition [11]: 30%
IC50 [12]: 4.9 µM
IC50 [13]: 5.5 µM
inhibition [14]: Active
IC50 [15]: 5 µM
IC50 [16]: 7.9 µM
IC50 [17]: 118 µM

Compound: COc1cc2oc(C)c(C(=O)O)c2cc1OCc1oc2cc(OC)c(OS(=O)(=O)O)cc2c1C(=O)O
IC50 [9]: > 500 µM

Compound: CO[C@H]1O[C@H](COS(=O)(=O)O)[C@@H](O[C@@H]2O[C@@H](C(=O)O)[C@@H](O[C@H]3O[C@H](COS(=O)(=O)O)[C@@H](O[C@@H]4O[C@H](C(=O)O)[C@@H](O[C@H]5O[C@H](COS(=O)(=O)O)[C@@H](O)[C@H](O)[C@H]5NS(=O)(=O)O)[C@H](O)[C@H]4O)[C@H](OS(=O)(=O)O)[C@H]3NS(=O)(=O)O)[C@H](O)[C@H]2OS(=O)(=O)O)[C@H](O)[C@H]1NS(=O)(=O)O
Activity [18]: 50 nM

Continued, values first:

IC50 [9]: 31.9 µM
Compound: COC(=O)c1c(C)oc2cc(OC)c(OCc3oc4cc(OC)c(OS(=O)(=O)O)cc4c3C(=O)OC)cc12

IC50 [9]: 1.3 µM
Compound: CCOC(=O)c1c(C)oc2cc(OC(C)C)c(OCc3oc4cc(OC(C)C)c(OS(=O)(=O)O)cc4c3C(=O)OCC)cc12

IC50 [9]: 4.5 µM
Compound: CCOC(=O)c1c(C)oc2cc(OCC)c(OCc3oc4cc(OCC)c(OS(=O)(=O)O)cc4c3C(=O)OCC)cc12

IC50 [9]: 16.9 µM
Compound: COCCOC(=O)c1c(C)oc2cc(OC)c(OCc3oc4cc(OC)c(OS(=O)(=O)O)cc4c3C(=O)OCCOC)cc12
